The source made the active and inactive calls. No cut-off for these calls is given here. A value given as a limit tells only on which side of the number the result lay.

The subject of experiment [1] is Candida albicans. The experiment is described as follows: Upregulation of Heat shock protein 70 expression in Candida albicans SC5314 at 40 uM after 24 hrs by MALDI-TOF MS. It counts as functional, organism-based. In outline: (§1)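 Overnight YNB-glucose SC5314 culture, PBS-washed, adjusted to OD600 0.1 and treated 24 h with 40 or 200 μM farnesol (methanol in controls). Proteomes were compared with untreated cells by 2D SDS-PAGE and MALDI-TOF MS, searched against NCBI nonredundant database. Spots were counted as changed at ≥1.5-fold in three independent experiments.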

Experiment [2] has as its system Candida albicans. The experiment is described as follows: Downregulation of Glyceraldehyde-3-phosphate dehydrogenase expression in Candida albicans SC5314 at 200 uM after 24 hrs by MALDI-TOF MS. The format is functional, organism-based. In outline: as §1
Experiment [3] has as its system Candida albicans. The experiment is described as follows: Upregulation of Heat shock protein 90 homologue expression in Candida albicans SC5314 at 40 uM after 24 hrs by MALDI-TOF MS. The format is functional, organism-based. In outline:
as §1

Experiment [4] concerns Candida albicans. As to the kind of experiment: Induction of apoptosis in Candida albicans SC5314 assessed as activation of caspase activity at 200 uM after 3 hrs by Fluorescence analysis. It counts as functional. In outline: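 Active caspases in farnesol-exposed cells (40, 100, 200 μM; methanol control, H2O2 positive control) were detected with a FLICA kit per manufacturer. Cells were examined by confocal microscopy, with green-fluorescing cells counted as caspase-positive and unstained cells as nonapoptotic. Percentage of positive cells was recorded.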

Experiment [5] deals with Candida albicans. The experiment is described as follows: Antiproliferative activity against Candida albicans SC5314 assessed as cell killing at 10 uM after 24 hrs by MTS assay. It counts as functional. In outline: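 SC5314 grown overnight in YNB (pH 7.0) with 50 mM glucose at 30°C, 120 rpm, washed in PBS. Suspensions at 1 × 10⁷ cells/ml exposed to farnesol at final 0, 10, 40, 100, 200, 300 μM for 24 h at 30°C with shaking, with methanol vehicle controls. MTS reagent added for 4 h at 37°C, A490 read, and % killed cells calculated.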

In experiment [6] the test system is Candida albicans. As to the kind of experiment: Downregulation of Dihydroxy acid dehydratase expression in Candida albicans SC5314 at 200 uM after 24 hrs by MALDI-TOF MS. The format is functional, organism-based. In short, it runs like this:
as §1

The subject of experiment [7] is Candida albicans. As to the kind of experiment: Increase in MCA1 expression in Candida albicans SC5314 at 10 mM after 4 hrs by quantitative PCR analysis.
In experiment [8] the test system is Candida albicans. As to the kind of experiment: Upregulation of Heat shock protein 90 expression in Candida albicans SC5314 at 200 uM after 24 hrs by MALDI-TOF MS. It counts as functional, organism-based. In outline: as §1
The test system of experiment [9] is Candida albicans. As to the kind of experiment: Upregulation of Aldose reductase expression in Candida albicans SC5314 at 200 uM after 24 hrs by MALDI-TOF MS. It counts as functional, organism-based. In short, it runs like this: as §1
Experiment [10] has as its system Candida albicans. As to the kind of experiment: Downregulation of carboxymethylenebutenolidase expression in Candida albicans SC5314 at 200 uM after 24 hrs by MALDI-TOF MS. It counts as functional, organism-based. In outline: as §1
Experiment [11] concerns Candida albicans. The experiment is described as follows: Upregulation of Putative mitochondrial aconitate hydratase expression in Candida albicans SC5314 at 40 uM after 24 hrs by MALDI-TOF MS. The format is functional, organism-based. In outline:
(§2)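 SC5314 grown overnight at 30°C, 120 rpm, in yeast nitrogen base (pH 7.0) with 50 mM glucose. Cells were washed in PBS and adjusted to OD600 0.1, then treated 24 h with farnesol from a methanol dilution; controls received methanol. Proteomes of treated and untreated cells were compared by 2-D SDS-PAGE and MALDI-TOF MS, with ProFound searches of the NCBI nonredundant database. Spots changed at least 1.5-fold in three independent experiments were counted.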

For experiment [12], the system named is Candida albicans. As to the kind of experiment: Downregulation of G-beta-like protein expression in Candida albicans SC5314 at 40 uM after 24 hrs by MALDI-TOF MS. It counts as functional, organism-based. In outline:
as §1

Experiment [13] deals with Candida albicans. As to the kind of experiment: Induction of ROS accumulation in mitochondria of Candida albicans SC5314 at 200 uM after 3 hrs by Fluorescence analysis. The format is functional. In outline: (§3)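 Cells were exposed 3 h to 40, 100 or 200 μM farnesol, with methanol control and H2O2 positive control. Washed cells were stained 30 min in the dark with a mix of dichlorodihydrofluorescein diacetate, propidium iodide and calcofluor white, then washed and viewed by confocal microscopy. % green (ROS) cells of all cells was scored, with red (necrotic) cells scored separately.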

For experiment [14], the system named is Candida albicans. The experiment is described as follows: Upregulation of Coproporphyrinogen III oxidase expression in Candida albicans SC5314 at 200 uM after 24 hrs by MALDI-TOF MS. The format is functional, organism-based. In outline: as §1
Experiment [15] concerns Candida albicans. The experiment is described as follows: Downregulation of Putative stress response protein expression in Candida albicans SC5314 at 40 uM after 24 hrs by MALDI-TOF MS. It counts as functional, organism-based. In outline:
as §1

Experiment [16] relates to Candida albicans. The experiment is described as follows: Upregulation of Coproporphyrinogen III oxidase expression in Candida albicans SC5314 at 40 uM after 24 hrs by MALDI-TOF MS. The format is functional, organism-based. In outline: as §1
The test system of experiment [17] is Candida albicans. As to the kind of experiment: Increase in MCA1 expression in Candida albicans SC5314 at 40 uM after 4 hrs by quantitative PCR analysis. The format is functional. In short, it runs like this: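 Log-phase SC5314 cells were used, pregrown overnight at 30°C and 120 rpm in yeast nitrogen base (pH 7.0) with 50 mM glucose, washed in PBS and set to OD600 0.1. Farnesol (methanol stock) was given for 4 h, with methanol-matched untreated controls. SYBR green qPCR ran 35 cycles with 58°C annealing and a melt-curve check. MCA1 was calculated by 2^−ΔΔCT against ACT1 and RPP2B.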

In experiment [18] the test system is Candida albicans. The experiment is described as follows: Induction of ROS accumulation in mitochondria of Candida albicans SC5314 at 40 uM after 3 hrs by Fluorescence analysis. The format is functional. In short, it runs like this:
as §3

The test system of experiment [19] is Candida albicans. As to the kind of experiment: Downregulation of Translational elongation factor 1 expression in Candida albicans SC5314 at 40 uM after 24 hrs by MALDI-TOF MS. The format is functional, organism-based. In short, it runs like this:
as §1

Experiment [20] deals with Candida albicans. As to the kind of experiment: Down regulation of in MCA1 expression in Candida albicans SC5314 at 40 uM after 4 hrs by quantitative PCR analysis. It counts as functional, organism-based. In outline:
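Log-phase SC5314 exposed 4 h to farnesol (methanol vehicle control). cDNA diluted 1:20 and run in SYBR green real-time PCR: 15 min 95°C, then 35 cycles of 95°C 1 min, 58°C 30 s, 72°C 30 s, with a melt curve check. MCA1 level was calculated by 2^−ΔΔCT against ACT1 and RPP2B reference genes.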

The subject of experiment [21] is Candida albicans. As to the kind of experiment: Upregulation of Catalase A expression in Candida albicans SC5314 at 40 uM after 24 hrs by MALDI-TOF MS. It counts as functional, organism-based. In outline:
as §1

Experiment [22] relates to Candida albicans. The experiment is described as follows: Downregulation of Glyceraldehyde-3-phosphate dehydrogenase expression in Candida albicans SC5314 at 40 uM after 24 hrs by MALDI-TOF MS. It counts as functional, organism-based. In outline:
as §1

For experiment [23], the system named is Candida albicans. As to the kind of experiment: Upregulation of Putative aspartate aminotransferase expression in Candida albicans SC5314 at 200 uM after 24 hrs by MALDI-TOF MS. The format is functional, organism-based. In short, it runs like this: as §2
For experiment [24], the system named is Candida albicans. The experiment is described as follows: Induction of apoptosis in Candida albicans SC5314 at 40 uM after 24 hrs by TUNEL assay. The format is functional. In short, it runs like this: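 After 24 h in farnesol (40, 100, 200 μM), cells were PBS-washed, fixed in 4% paraformaldehyde (pH 7.4) 1 h at 20°C, and permeabilized 2 min on ice. They were labeled with 9:1 label:enzyme TUNEL mix 1 h at 37°C in the dark and examined by fluorescence microscopy at 515–565 nm. Flow cytometry counted % positive of 30,000 gated cells, gates set by no-enzyme and DNase-treated controls.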

For the compound `CC(C)=CCC/C(C)=C/CC/C(C)=C/CO` [FARNESOL], the result with Candida albicans [1], with Candida albicans [2], with Candida albicans [3], with Candida albicans [6], in the experiment with Candida albicans [7] and in the experiment on Candida albicans [8] was Active. Also, the outcome with Candida albicans [9], in the experiment with Candida albicans [10], with Candida albicans [11], in the experiment on Candida albicans [12], with Candida albicans [14] and in the experiment on Candida albicans [15] was Active. In addition, the outcome with Candida albicans [16], in the experiment on Candida albicans [19], in the experiment on Candida albicans [21], in the experiment on Candida albicans [22] and in the experiment on Candida albicans [23] was Active. Also, the Activity with Candida albicans [4] is recorded as 84%; in the experiment on Candida albicans [5], under 10%; in the experiment with Candida albicans [13], 65%; in the experiment on Candida albicans [18] it was 26%; with Candida albicans [24] it was 2%. For the same compound, the “fold change (FC)” value with Candida albicans [17] stood at 3. The result in the experiment on Candida albicans [20] was inactive.

The values are drawn from ChEMBL document CHEMBL1649480, “Farnesol-induced apoptosis in Candida albicans” (2009).
